Biological target: Signal transducer and activator of transcription 3 (Homo sapiens, UniProt P40763)
Experiment: Inhibition of STAT3 Y705 phosphorylation in human U266 cells by Western blot analysis
In short: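 Steady-state phosphorylation: exponentially growing U266 cells (1 × 10⁶ cells at 2 × 10⁵ cells/mL, RPMI1640 + 10% FBS) were treated with compound for 1 h. Cells were lysed in PhosphoSafe reagent with protease inhibitors. Western blot used primary antibodies (1:1000, 2 h) and fluorescent secondaries (1 h) at room temperature. A representative blot from several repeats is shown.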

Signal transducer and activator of transcription 3, sequence (P40763 whole entry): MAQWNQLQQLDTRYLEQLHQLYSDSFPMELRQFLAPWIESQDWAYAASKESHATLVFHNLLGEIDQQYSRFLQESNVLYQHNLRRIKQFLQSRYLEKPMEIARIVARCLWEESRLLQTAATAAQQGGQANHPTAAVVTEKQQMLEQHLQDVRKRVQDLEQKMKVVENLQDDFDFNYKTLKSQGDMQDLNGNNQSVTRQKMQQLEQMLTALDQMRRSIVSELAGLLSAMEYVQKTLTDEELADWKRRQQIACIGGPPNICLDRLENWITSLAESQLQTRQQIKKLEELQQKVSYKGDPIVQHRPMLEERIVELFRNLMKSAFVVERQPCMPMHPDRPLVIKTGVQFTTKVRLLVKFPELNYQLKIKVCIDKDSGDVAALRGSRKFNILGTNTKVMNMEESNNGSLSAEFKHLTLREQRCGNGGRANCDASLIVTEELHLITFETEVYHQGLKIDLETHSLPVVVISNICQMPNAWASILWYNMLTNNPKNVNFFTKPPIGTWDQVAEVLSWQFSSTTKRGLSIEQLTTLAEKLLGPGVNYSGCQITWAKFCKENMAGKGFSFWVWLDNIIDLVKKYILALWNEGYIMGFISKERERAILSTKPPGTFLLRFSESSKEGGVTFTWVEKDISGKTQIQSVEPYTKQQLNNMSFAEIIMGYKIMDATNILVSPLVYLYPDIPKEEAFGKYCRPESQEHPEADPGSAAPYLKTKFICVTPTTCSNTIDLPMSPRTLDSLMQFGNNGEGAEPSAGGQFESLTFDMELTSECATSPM

Row | SMILES | EC50
1 | N#Cc1c(F)c(F)c(-n2cc(C(=O)NCc3ccc(F)cc3)c(=O)c3cc(F)c(F)c(F)c32)c(F)c1F [1-(4-Cyano-2,3,5,6-tetrafluorophenyl)-6,7,8-trifluoro-N-(4-fluorobenzyl)-4-oxo-1,4-dihydroquinoline-3-carboxamide] | 200 nM
2 | N#Cc1c(F)c(F)c(-n2cc(C(=O)OCc3ccccc3)c(=O)c3cc(F)c(F)c(F)c32)c(F)c1F [Benzyl 1-(4-Cyano-2,3,5,6-tetrafluorophenyl)-6,7,8-trifluoro-4-oxo-1,4-dihydroquinoline-3-carboxylate] | 130 nM
3 | CCOC(=O)c1cn(-c2c(F)c(F)c(C#N)c(F)c2F)c2c(F)c(F)c(F)cc2c1=O [Ethyl 1-(4-Cyano-2,3,5,6-tetrafluorophenyl)-6,7,8-trifluoro-4-oxo-1,4-dihydroquino-line-3-carboxylate] | 170 nM

More lines, in order of falling EC50, values ahead:

Row | EC50 | SMILES
4 | 46000 nM | O=C(O)c1cn(-c2c(F)c(F)c(F)c(F)c2F)c2c(F)c(F)c(F)c(F)c2c1=O [5,6,7,8-Tetrafluoro-4-oxo-1-(pentafluoro-phenyl)-1,4-dihydroquinoline-3-carboxylic acid]
5 | 4600 nM | CCOC(=O)c1cn(-c2c(F)c(F)c(F)c(F)c2F)c2c(F)c(F)c(F)c(F)c2c1=O [Ethyl 5,6,7,8-tetrafluoro-4-oxo-1-(pentafluorophenyl)-1,4-dihydroquinoline-3-carboxylate]

Source: BindingDB's records for doi:10.1021/jm701271y (Wyeth Research, 2008)
